Reference: ChEMBL document CHEMBL1144977, “Synthesis of pyrimidinopyridine-triazene conjugates targeted to abl tyrosine kinase” (Bioorg Med Chem Lett, 2003)

Columns and labels:
[1] = Alkylating activity (0.1 mM) was determined at pH 7.4; expressed as OD (540n m)/mM of drug); format: ADME; settings: pH 7.4, 100 µM
Method in brief: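 Alkylation read as OD at 540 nm per mM of drug. Drug at 0.1 mM was pre-incubated with NBP in TRIS buffer pH 7.4 for 2 h at 37 °C, then triethylamine/acetone was added.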

K562 = assay: Cytotoxic effect in K562 cells; settings: Homo sapiens
[2] = target: Tyrosine-protein kinase ABL (Homo sapiens, UniProt P00519+P42684); assay: Inhibition of Abl tyrosine kinase; format: protein assay

SMILES	Alkylating activity [1]	IC50 [2] [µM]	IC50 (K562) [µM]
c1cc(N/N=N/CCN2CCOCC2)cc(Nc2nccc(-c3cccnc3)n2)c1		10	10.1
COCCN=NNc1ccc(C(=O)Nc2cccc(Nc3nccc(-c4cccnc4)n3)c2)cc1	0.0002	0.903	16.2
Cc1ccc(NC(=O)c2ccc(/N=N/N(C)CCCl)cc2)cc1Nc1nccc(-c2cccnc2)n1	0.00014	0.8496	17.4
COCC/N=N/Nc1cccc(Nc2nccc(-c3cccnc3)n2)c1		8.6	5.39
Nc1cccc(Nc2nccc(-c3cccnc3)n2)c1		> 10	21.7
Cc1ccc(NC(=O)c2ccc(CN3CCN(C)CC3)cc2)cc1Nc1nccc(-c2cccnc2)n1 [IMATINIB]			0.11
Cn1nnc2c(C(N)=O)ncn2c1=O [TEMOZOLOMIDE]	0.0013	> 100	156

More lines, main results first:

Alkylating activity [1]	IC50 [2] [µM]	SMILES	IC50 (K562) [µM]
0.0002	0.1946	Cc1ccc(NC(=O)c2ccc(/N=N/N(C)C)cc2)cc1Nc1nccc(-c2cccnc2)n1	2.16
	4.89	Nc1ccc(C(=O)Nc2cccc(Nc3nccc(-c4cccnc4)n3)c2)cc1	9.88
0.0015		Cc1ccc(NC(=O)c2ccc(N=NN(C)CO)cc2)cc1Nc1nccc(-c2cccnc2)n1	
0.0002	> 10	Cc1ccc(NC(=O)c2ccc(N)cc2)cc1Nc1nccc(-c2cccnc2)n1	68
